Consider 29 compounds from ChEMBL document CHEMBL1148835, “Weak base dispiro-1,2,4-trioxolanes: potent antimalarial ozonides” (Bioorg Med Chem Lett, 2007).

The structures appear in SMILES notation. ≈ marks a conversion by molar mass, not a printed value.

One data set concerns Plasmodium berghei. As to the kind of experiment: Antimalarial activity as reduced parasitaemia against Plasmodium berghei infected MORO mice (Mus musculus) at 10 mg/kg peroral dose. The settings on record: route oral. It is filed as functional. Further details: scale not given: the % may be the effect or the level left. The method in brief: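 Groups of three P. berghei-infected MORO mice were given a single oral 10 mg/kg dose on day 1 post-infection. Read-out was percent reduction in parasitemia on day 3 post-infection.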

The test system of data set [1] is Plasmodium falciparum. In words: Antimalarial activity against chloroquine-sensitive Plasmodium falciparum NF54. The data set is classed as functional, organism-based. The method in brief:
(§1)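 In vitro growth assay using asexual P. falciparum cultures, K1 for line 1 and NF54 for line 2. Each value is the mean of 2–3 determinations. Individual measurements differed by less than 50%.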

For data set [2], the system named is Plasmodium falciparum. As to the kind of experiment: Antimalarial activity against chloroquine-resistant Plasmodium falciparum K1. The data set is classed as functional, organism-based. The method in brief:
as §1

For data set [3], the target named is Voltage-gated inwardly rectifying potassium channel KCNH2 (Homo sapiens, UniProt Q12809). As to the kind of experiment: Inhibition of hERG by patch clamp assay. It is filed as toxicity.
Chain of Voltage-gated inwardly rectifying potassium channel KCNH2 (Q12809 whole entry): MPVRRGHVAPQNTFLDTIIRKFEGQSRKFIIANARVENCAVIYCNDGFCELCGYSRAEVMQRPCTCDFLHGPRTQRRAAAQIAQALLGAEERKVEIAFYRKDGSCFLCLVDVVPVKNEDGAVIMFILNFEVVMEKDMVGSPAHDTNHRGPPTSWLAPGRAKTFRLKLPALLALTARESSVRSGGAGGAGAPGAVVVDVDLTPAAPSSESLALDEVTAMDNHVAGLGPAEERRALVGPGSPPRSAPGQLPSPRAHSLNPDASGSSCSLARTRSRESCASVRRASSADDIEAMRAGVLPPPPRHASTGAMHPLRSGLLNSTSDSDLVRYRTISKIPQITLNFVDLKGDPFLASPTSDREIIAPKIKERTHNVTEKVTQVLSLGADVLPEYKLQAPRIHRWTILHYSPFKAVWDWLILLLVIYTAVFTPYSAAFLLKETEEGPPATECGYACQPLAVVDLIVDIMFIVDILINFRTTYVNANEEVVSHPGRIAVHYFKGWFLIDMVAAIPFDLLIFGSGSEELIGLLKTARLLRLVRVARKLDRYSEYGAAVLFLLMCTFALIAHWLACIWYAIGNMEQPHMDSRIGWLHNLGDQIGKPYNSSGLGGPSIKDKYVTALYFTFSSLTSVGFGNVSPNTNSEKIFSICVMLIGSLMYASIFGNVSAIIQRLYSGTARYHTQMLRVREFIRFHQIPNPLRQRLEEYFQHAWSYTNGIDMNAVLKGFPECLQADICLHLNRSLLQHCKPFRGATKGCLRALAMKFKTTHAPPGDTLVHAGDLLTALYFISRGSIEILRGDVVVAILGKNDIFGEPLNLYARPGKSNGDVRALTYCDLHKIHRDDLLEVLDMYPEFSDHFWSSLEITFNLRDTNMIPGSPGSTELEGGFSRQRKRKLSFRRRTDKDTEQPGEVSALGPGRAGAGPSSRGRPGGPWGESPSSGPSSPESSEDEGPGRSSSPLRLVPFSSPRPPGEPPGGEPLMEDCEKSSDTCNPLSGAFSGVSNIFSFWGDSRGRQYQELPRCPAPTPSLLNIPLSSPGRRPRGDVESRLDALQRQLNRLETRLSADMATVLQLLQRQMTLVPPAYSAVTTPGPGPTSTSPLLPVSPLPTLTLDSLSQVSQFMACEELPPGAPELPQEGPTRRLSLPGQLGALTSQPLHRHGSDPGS
A short description of data set [4]: Plasma clearance in Sprague-Dawley rat at 25 mg/kg, iv and 50 mg/kg, po. It is filed as ADME, organism-based. The method in brief: (§2)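 Rats were dosed 25 mg/kg IV via a jugular cannula in aqueous citrate buffer, pH 3. Separately, 50 mg/kg was given by oral gavage as a suspension in 0.5% w/v aqueous HPMC. Carotid-cannula serial blood samples were centrifuged immediately and the plasma stored at -80 °C. Plasma was assayed by LC/MS against a calibration curve prepared in plasma. Values are the average of 2–3 determinations.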

A short description of data set [5]: Biodistribution in Sprague-Dawley rat at 25 mg/kg, iv and 50 mg/kg, po. It is filed as ADME, organism-based. As to conditions: in vivo. The method in brief: as §2
Data set [6] in a line: Bioavailability in Sprague-Dawley rat at 25 mg/kg, po. The data set is classed as ADME, organism-based. The settings on record: in vivo.
The species named for a further data set is Rattus norvegicus. In words: Neurotoxicity in rat. It is filed as toxicity, organism-based. The settings on record: in vivo. The method in brief:
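Five-day toxicity study in male rats with daily oral administration, including observation for signs of neurotoxicity.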

Data set [7] can be described thus: Half life in Sprague-Dawley rat at 25 mg/kg, iv and 50 mg/kg, po. The settings on record: in vivo. It is filed as ADME, organism-based. A digest of the protocol: as §2
Data set [8] in a line: Half life in Sprague-Dawley rat at 4 mg/kg, iv and 10 mg/kg, po. It is filed as ADME, organism-based. The settings on record: in vivo. A digest of the protocol: (§3)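 Rats were dosed 4 mg/kg IV via a jugular cannula fitted the day before, in 40% v/v propylene glycol, 10% v/v ethanol and water. Separately, 10 mg/kg was given by oral gavage as a suspension in 0.5% w/v aqueous HPMC. Serial blood was drawn via a carotid cannula and the plasma stored at -80 °C. Plasma was quantified by LC/MS against a calibration curve prepared in plasma. Values are the average of 2–3 determinations.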

Data set [9] is described as follows: Biodistribution in Sprague-Dawley rat at 4 mg/kg, iv and 10 mg/kg, po. It is filed as ADME, organism-based. As to conditions: in vivo. A digest of the protocol: as §3
Data set [10] can be described thus: Plasma clearance in Sprague-Dawley rat at 4 mg/kg, iv and 10 mg/kg, po. It is filed as ADME, organism-based. The method in brief:
as §3

The nature of data set [11]: Plasma clearance in Sprague-Dawley rat at 10 mg/kg, iv and 50 mg/kg, po. The data set is classed as ADME, organism-based. The method in brief:
(§4)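 Rats were dosed 10 mg/kg IV via a jugular cannula in 10% v/v propylene glycol, 10% v/v ethanol and water. Separately, 50 mg/kg was given by oral gavage as a suspension in 0.5% w/v aqueous HPMC. Serial blood was drawn via a carotid cannula and the plasma stored at -80 °C. LC/MS quantification used a calibration curve prepared in plasma. Values are the average of 2–3 determinations.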

A short description of data set [12]: Bioavailability in Sprague-Dawley rat at 10 mg/kg, po. It is filed as ADME, organism-based. As to conditions: in vivo. A digest of the protocol: as §3
Data set [13] can be described thus: Half life in Sprague-Dawley rat at 10 mg/kg, iv and 50 mg/kg, po. The data set is classed as ADME, organism-based. As to conditions: in vivo. A digest of the protocol:
as §4

A short description of data set [14]: Biodistribution in Sprague-Dawley rat at 10 mg/kg, iv and 50 mg/kg, po. It is filed as ADME, organism-based. As to conditions: in vivo. The method in brief: as §4

For the compound `Cc1ccc(S(=O)(=O)O)cc1.N[C@H]1CC[C@]2(CC1)OO[C@]1(O2)C2CC3CC(C2)CC1C3`, in the data set on Plasmodium berghei, the Activity is 98%. This compound also gave an IC50 with Plasmodium falciparum [1] of 0.31 ng/mL.
For the compound `OCC[C@H]1CC[C@]2(CC1)OO[C@]1(O2)C2CC3CC(C2)CC1C3`, the values for the IC50 in the data set on Plasmodium falciparum [2] and in the data set on Plasmodium falciparum [1] were 0.3 ng/mL (≈ 0.973 nM) and 0.75 ng/mL (≈ 2.43 nM), respectively. This compound also registered an Activity with Plasmodium berghei of 89%.
The matching figures for `c1cnn(C[C@H]2CC[C@]3(CC2)OO[C@]2(O3)C3CC4CC(C3)CC2C4)c1`: 1 ng/mL (≈ 2.9 nM), 1.2 ng/mL (≈ 3.48 nM) and 78%.
On to `c1c[nH]c(C[C@H]2CC[C@]3(CC2)OO[C@]2(O3)C3CC4CC(C3)CC2C4)n1`, for which the Activity with Plasmodium berghei stood at 71%.
Take `C1C2CC3CC1CC(C2)[C@]31OO[C@@]2(CC[C@H](Cc3nnn[nH]3)CC2)O1`: the IC50 in the data set with Plasmodium falciparum [2] is 46 ng/mL (≈ 133 nM); in the data set on Plasmodium falciparum [1] it was 55 ng/mL (≈ 159 nM). The Activity in the data set with Plasmodium berghei came out at 40%.
On to `NC(=O)c1cn(C[C@H]2CC[C@]3(CC2)OO[C@]2(O3)C3CC4CC(C3)CC2C4)cn1`, for which, in the data set with Plasmodium berghei, the Activity is 99.76%.
Turning to `c1cn(CC[C@H]2CC[C@]3(CC2)OO[C@]2(O3)C3CC4CC(C3)CC2C4)cn1`, the IC50 in the data set on Plasmodium falciparum [2] is 0.44 ng/mL (≈ 1.23 nM); with Plasmodium falciparum [1], 0.4 ng/mL (≈ 1.12 nM).
Turning to `NC(=O)CNC[C@H]1CC[C@]2(CC1)OO[C@]1(O2)C2CC3CC(C2)CC1C3`, the IC50 in [3] came out at 2700 nM; with Plasmodium falciparum [2], 0.3 ng/mL (≈ 0.856 nM); in the data set on Plasmodium falciparum [1], 0.59 ng/mL (≈ 1.68 nM). This compound also gave a clearance in data set [4] of 102 mL/min/kg. Also, the Vd in [5] was 13 L/kg. Further, the bioavailability in [6] was found to be 58%. For the same compound, in the data set filed under Rattus norvegicus, the Activity entry was “Non-toxic”. The same compound yielded a half-life in data set [7] of 1.57 h.
`O=CN1CCN(C[C@H]2CC[C@]3(CC2)OO[C@]2(O3)C3CC4CC(C3)CC2C4)CC1` had an Activity in the data set on Plasmodium berghei of 99.01%.
On to `NS(=O)(=O)c1ccc(N[C@H]2CC[C@]3(CC2)OO[C@]2(O3)C3CC4CC(C3)CC2C4)cc1`, for which the IC50 was 2.7 ng/mL (≈ 6.21 nM) with Plasmodium falciparum [2] and 3 ng/mL (≈ 6.9 nM) in the data set on Plasmodium falciparum [1]. Besides, in the data set with Plasmodium berghei, the Activity was determined as 99.98%.
Take `CC(C)(C)C1CCC2(CC1)OOC1(CCC(CN)CC1)O2.CS(=O)(=O)O` (stereo not drawn): the IC50 with Plasmodium falciparum [2] and with Plasmodium falciparum [1] was over 100 ng/mL throughout. Moreover, the Activity with Plasmodium berghei stood at 0%.
Regarding `CS(=O)(=O)O.NC[C@H]1CC[C@]2(CC1)OOC1(O2)C2CC3CC(C2)CC1C3` (stereo partly drawn), the IC50 in data set [3] turned out to be 1800 nM; in the data set with Plasmodium falciparum [2], 0.39 ng/mL. Moreover, the clearance in data set [4] was 177 mL/min/kg. In [5], this compound showed a Vd of 39 L/kg. The compound also had a bioavailability in [6] of 31%. Besides, the Activity result in the data set listed under Rattus norvegicus was “Non-toxic”. Moreover, the half-life in data set [7] came out at 2.5 h.
Turning to `C1C2CC3CC1CC(C2)C31OO[C@]2(CC[C@@H](CNC3CC3)CC2)O1.CS(=O)(=O)O` (stereo partly drawn), the results for the IC50 in the data set with Plasmodium falciparum [2] and in the data set with Plasmodium falciparum [1] were 0.56 ng/mL and 0.45 ng/mL, respectively.
The matching figures for `CS(=O)(=O)O.O=C(O)CNC[C@H]1CC[C@]2(CC1)OOC1(O2)C2CC3CC(C2)CC1C3` (stereo partly drawn): 11 ng/mL and 17 ng/mL.
For the compound `CS(=O)(=O)O.NC(=O)CCNC[C@H]1CC[C@]2(CC1)OOC1(O2)C2CC3CC(C2)CC1C3` (stereo partly drawn), the concentration for half-maximal inhibition (IC50) in the data set with Plasmodium falciparum [2] is 0.41 ng/mL; with Plasmodium falciparum [1], 0.91 ng/mL. Also, the Activity in the data set with Plasmodium berghei is 99.92%.
Regarding `CC(C)(N)CNC[C@H]1CC[C@]2(CC1)OOC1(O2)C2CC3CC(C2)CC1C3.CS(=O)(=O)O.CS(=O)(=O)O` (stereo partly drawn), the IC50 came to 0.49 ng/mL in the data set on Plasmodium falciparum [2] and 0.83 ng/mL with Plasmodium falciparum [1].
As for `CN(C)C[C@H]1CC[C@]2(CC1)OOC1(O2)C2CC3CC(C2)CC1C3.CS(=O)(=O)O` (stereo partly drawn), the IC50 in the data set with Plasmodium falciparum [2] was determined as 0.35 ng/mL; with Plasmodium falciparum [1], 0.75 ng/mL.
Taken in the same sequence, the figures for `CS(=O)(=O)O.c1csc(NC[C@H]2CC[C@]3(CC2)OOC2(O3)C3CC4CC(C3)CC2C4)n1` (stereo partly drawn) were 2.3 ng/mL and 2.2 ng/mL.
Consider `CS(=O)(=O)O.c1ncn(C[C@H]2CC[C@]3(CC2)OOC2(O3)C3CC4CC(C3)CC2C4)n1` (stereo partly drawn), for which the IC50 in the data set on Plasmodium falciparum [2] came out at 0.9 ng/mL; in the data set with Plasmodium falciparum [1] it was 1.7 ng/mL.
As to `CS(=O)(=O)O.NOC[C@H]1CC[C@]2(CC1)OOC1(O2)C2CC3CC(C2)CC1C3` (stereo partly drawn), the figures for the IC50 with Plasmodium falciparum [2] and in the data set on Plasmodium falciparum [1] were 28 ng/mL and 20 ng/mL, respectively. The compound further returned an Activity in the data set with Plasmodium berghei of 47%.
The matching figures for `NC(=O)CN(CC(N)=O)C[C@H]1CC[C@]2(CC1)OO[C@]1(O2)C2CC3CC(C2)CC1C3`: 1.7 ng/mL (≈ 4.17 nM), 2 ng/mL (≈ 4.91 nM) and 86%.
The matching figures for `NC(=O)c1ccc(N[C@H]2CC[C@]3(CC2)OO[C@]2(O3)C3CC4CC(C3)CC2C4)cc1`: 1.1 ng/mL (≈ 2.76 nM), 1 ng/mL (≈ 2.51 nM) and 99.98%.
`NC(=O)c1cncn1C[C@H]1CC[C@]2(CC1)OO[C@]1(O2)C2CC3CC(C2)CC1C3` had an Activity in the data set with Plasmodium berghei of 99.77%.
With `OC[C@H]1CC[C@]2(CC1)OO[C@]1(O2)C2CC3CC(C2)CC1C3`, the half-life in [8] came out at 0.45 h. In data set [9], this compound returned a Vd of 5.3 L/kg. The compound further yielded a clearance in data set [10] of 136 mL/min/kg.
In turn, `NS(=O)(=O)c1ccc(NC[C@H]2CC[C@]3(CC2)OO[C@]2(O3)C3CC4CC(C3)CC2C4)cc1` returned an Activity with Plasmodium berghei of 99.95%.
Take `O=C1CN(C[C@H]2CC[C@]3(CC2)OO[C@]2(O3)C3CC4CC(C3)CC2C4)CCN1`: the IC50 worked out at 1.3 ng/mL (≈ 3.45 nM) with Plasmodium falciparum [2] and 1.8 ng/mL (≈ 4.78 nM) with Plasmodium falciparum [1].
`CCOC(=O)NC[C@H]1CC[C@]2(CC1)OO[C@]1(O2)C2CC3CC(C2)CC1C3` came in with an IC50 with Plasmodium falciparum [1] of 0.56 ng/mL (≈ 1.53 nM).
For the compound `Cl.c1cn(C[C@H]2CC[C@]3(CC2)OO[C@]2(O3)C3CC4CC(C3)CC2C4)cn1`, the clearance in [11] turned out to be 60.1 mL/min/kg. For the same compound, the bioavailability in data set [12] was 36%. Further, the IC50 in the data set with Plasmodium falciparum [2] amounted to 1.3 ng/mL; in the data set on Plasmodium falciparum [1] it was 1.1 ng/mL. The compound further registered a half-life in [13] of 0.783 h. This compound came in with a Vd in data set [14] of 4.1 L/kg. In addition, the Activity result in the data set listed under Rattus norvegicus is reported as “Non-toxic”.
`Cl.NCC[C@H]1CC[C@]2(CC1)OO[C@]1(O2)C2CC3CC(C2)CC1C3`: the IC50 with Plasmodium falciparum [2] was found to be 0.15 ng/mL; in the data set with Plasmodium falciparum [1], 0.48 ng/mL.
